Screens from PubChem.
Only some compounds are listed: those with a hit (about 12% of all), similar ones and a draw of the others.
CHOP inh: CHOP inhibition in unfolded protein response | 220,000 compounds, 3.8% hits | inhibition, % at 10 µM | CHO-K1 CHOP-promoter luciferase, tunicamycin-induced, 15-18 h | AID 2732;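 active = compounds that reduced the stress-induced luciferase reporter signal by more than about 70% of percent inhibition, limit read from the data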;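 note: 0% = tunicamycin plus vehicle and 100% = wells without tunicamycin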
Autophagy mod: modulators of autophagy. 190,000 compounds, 0.98% hits. MEF GFP-LC3 puncta imaging; test concentration mostly 10 µM. calls only at 10 µM (by protocol). AID 463193;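 active = percentage of spot-positive cells more than 3 SD above its plate mean, without a fluorescence outlier flag or 80% toxicity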;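 note: spot-positive cell cutoff set from DMSO-treated cells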
L major viab: inhibitors of Leishmania major promastigote growth. Leishmania major promastigotes, resazurin fluorescence viability. 200,000 compounds, 9% hits. inhibition, % at 10 µM; in the data active = inhibition above about 50%;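 note: promastigotes grown with compound for 44 hours at 28 °C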
b-catenin transl: alters nuclear translocation of beta-catenin in HeLa cells. immunofluorescence imaging. nuclear translocation activity, % at 5 µM. 190,000 compounds, 0.3% hits. AID 1665;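 active = nuclear translocation activity above 50% at 5 µM, with a well cell count of 50 or more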;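 note: per-cell ratio of nuclear to cytoplasmic median beta-catenin stain intensity; plate controls were DMSO negative control for no effect and GSK-3 inhibitor IX positive control for full effect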
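Test system: human HeLa cell line; Doses: 5 µM primary, 0.02–20 µM confirmation; Incubation: 24 h compound exposure, 37°C; Detection: beta-catenin immunofluorescence imaging with DAPI; Read-out: beta-catenin nuclear/cytoplasmic ratio, % activation.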
Dynein cargo inh: blocks dynein driven cargo transport along microtubules; 3617.4 mouse cells, GR-EGFP nuclear translocation imaging; test concentration mostly 20 µM; stimulated with dexamethasone, 1 µM; active compounds read low; z-score, hits read low; 220,000 compounds, 0.47% hits; AID 1381;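 active = plate z-score of nuclear minus cytoplasmic receptor signal below a set negative limit, without overly bright fluorescence or cell loss, cut at about -3.5 in these data, passing the limit was not always enough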;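 note: z-score of nuclear minus cytoplasmic ring GR-EGFP intensity difference per well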
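Buffer or medium: tet-free medium with charcoal-stripped serum / Also added: dexamethasone agonist, 1.0 µM final, for 30 min / Timing: induction 48 h, compound 1 h, agonist 30 min / Measured by: high-content fluorescence imaging after fixation / Read-out: nuclear-to-cytoplasmic GR-EGFP distribution per well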
MT stabilizer: microtubule stabilization, imaging screen; HeLa tubulin immunostaining HCS, 24 h; share of cells brighter than vehicle mean+2SD; % tubulin-high responders, % at 10 µM; 200,000 compounds, 0.83% hits; AID 2205;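 active = plate Z-score above 3 for both tubulin-high and condensed-nucleus cell shares, with cell loss under 80%, at 10 µM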;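 note: anti alpha tubulin signal scored within the nucleus-defined area of each cell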
The depositor's hits bear a star; i = inactive; x = no result shown; + = active, no number.

SMILES	CHOP inh	Autophagy mod	L major viab	b-catenin transl	Dynein cargo inh	MT stabilizer
CC(=O)Nc1ncc(Cc2cc(Cl)ccc2Cl)s1	-15	+	20	1	0.8	3
Cc1ccc(-c2csc(NC(=S)NC(=O)/C=C/c3ccco3)n2)cc1	-36	i	-2	31	-0.42	32*
Cc1ccccc1C(=O)N1CCN(c2ccc([N+](=O)[O-])c(NCc3ccco3)c2)CC1	41	i	12	-2	0.47	3
COc1ccc(-c2ccc(SCC(=O)c3ccccc3)nn2)cc1OC	30	i	61*	0	-0.3	4
Cn1c(SCC(=O)N2c3ccccc3Sc3ccccc32)nc2ccccc21	5	i	21	0	1.5	3
Cc1ccc(S(=O)(=O)NCCC(c2ccccc2)c2ccco2)cc1 (stereo not given)	51	i	-2	0	2.7	2
Fc1cccc(Cc2noc(CN3CCSCC3)n2)c1	20	i	-5	-1	0.14	1
CC(C)NS(=O)(=O)c1ccc(OCC(=O)Nc2ccc3c(c2)OCO3)c(Cl)c1	70*	i	7	0	-0.0042	2
CC1CC(C)CN(S(=O)(=O)c2ccc(C(=O)Nc3sccc3C(N)=O)cc2)C1 (stereo not given)	87*	i	14	-2	-0.39	3
CCN1C(=O)/C(=C/c2nc3ccccc3c(=O)n2-c2ccc(C)cc2)c2ccccc21	-20	i	99*	2	0.19	4
CCC1(C)Cc2ccccc2-c2nc3n(c(=O)c21)CCCCC3 (stereo not given)	81*	i	-6	0	-0.07	2
COc1ccc(/C(N)=N/OC(=O)CSc2ccccc2)cc1OC	7	i	8	-3	2.7	1
CSc1nc2nc3c(c(=O)n2[nH]1)CCCC3	31	i	-5	-1	0.24	3
N#Cc1nc(Cc2cccc3ccccc23)oc1N1CCCCC1	76*	i	14	-1	-0.64	3
Cc1ccc2c(CN3CCN(CCO)CC3)cc(=O)oc2c1C	-9	i	55*	-1	-0.56	1
Cc1cc(C(=O)NCC(=O)OCC(=O)NCCc2ccccc2)ccc1[N+](=O)[O-]	-7	i	-2	-5	0.91	1
COC(=O)c1ccc(=O)n(CC(=O)c2ccc(Cl)cc2)c1	2	i	-1	0	0.037	2
CCc1ccc(NC(=O)c2ccc3c(c2)C(=O)N(CCOC)C3Nc2ccc(CC)cc2)cc1 (stereo not given)	94*	i	0	-1	-0.92	7
OCC1(CCOc2ccccc2)CCN(Cc2ccc3c(c2)OCCO3)CC1	-17	i	92*	3	2.3	3
CCOC(=O)c1c(CSc2ccccc2)n(C)c2cc(Br)c(O)c(CN(C)C)c12	-3	x	x	-1	1.2	x
CN1CCN(c2nc(-c3ccccn3)nc3ccccc23)CC1	-30	i	100*	1	0.28	5
CCCCc1nc(N)c(C#N)c(-c2ccco2)c1CCC	77*	i	-1	0	0.41	3
O=C(NCc1ccccc1)C1=C[C@H](C2CC2)C[C@H](OCCCCO)O1	8	i	0	-4	-0.58	3
CC1CN(S(=O)(=O)c2cccc(C(F)(F)F)c2)CC(C)O1 (stereo not given)	11	x	x	0	-0.99	x
O=C(CNc1cc(S(=O)(=O)N2CCOCC2)ccc1N1CCCC1)NCc1ccco1	24	i	-3	-3	-0.88	3
SMILES	CHOP inh	Autophagy mod	L major viab	b-catenin transl	Dynein cargo inh	MT stabilizer
Cc1[nH]c2ccccc2c1C(C[N+](=O)[O-])c1cccc(O)c1 (stereo not given)	18	i	14	1	0.65	2
O=S(=O)(NC1CCc2ccccc21)c1ccc(S(=O)(=O)N2CCCC2)cc1 (stereo not given)	49	i	72*	-5	0.18	3
CCN(CC)c1ccc2cc(-c3nnc(-c4ccncc4)o3)c(=O)oc2c1	-22	+	68*	x	0.91	3
CCc1ccc2nc3nc(C)cc(C)c3c(N)c2c1	-1	i	101*	-4	-0.41	3
O=c1c2ccccc2nc(/C=C/c2ccc([N+](=O)[O-])cc2)n1CCCO	-6	i	60*	-3	-0.31	3
CCCN(CCC)S(=O)(=O)c1ccc(C(=O)OCCN2C(=O)c3cccc4c(N5CCOCC5)ccc(c34)C2=O)cc1	40	+	14	3	i	3
CC(=O)N1CC=C2C(C#N)=C(N)C(C#N)(C#N)C(CCc3ccccc3)C2C1 (stereo not given)	73*	i	30	5	1.1	3
O=C(COC(=O)c1ccc[nH]c1=O)c1ccc(Cl)s1	-16	i	-7	0	-0.59	6
CC(C)CCn1c(-c2nonc2N)nc2ccccc21	59	i	-3	5	0.68	3
CCCn1[nH]cc(SC)c(=O)c1=O	-18	i	-9	1	-0.18	3
COc1ccc2c(c1)C(=NNC(=O)c1ccccn1)c1cc(OC)ccc1-2	38	i	0	0	0.11	1
CCN(C(=O)COC(=O)c1nn(-c2ccccc2)c(=O)c2ccccc12)C1CCS(=O)(=O)C1 (stereo not given)	-26	x	x	0	-0.59	x
O=C(Nc1nc2nccc(-c3ccccc3)n2n1)C(Cl)(Cl)Cl	31	i	53*	-1	-0.25	1
Cc1ccc(NC(=O)COc2ccc3oc4c(c3c2)CCCC4)nc1	76*	i	-4	2	0.53	2
C[n+]1ccc(/C=C/c2ccccc2O)c2ccccc21	-2	i	99*	-1	0.13	5
Cc1ccc(NC(=O)CC2Oc3ccccc3NC2=O)c(C)c1 (stereo not given)	-1	i	-4	x	0.79	9
CC1(C)Cc2ccccc2C2=NNC(=O)C2=N1	23	i	100*	1	-0.95	4
COc1cccc(NC(=O)CC2S/C(=N\S(=O)(=O)c3ccccc3)N(c3ccccc3)C2=O)c1 (stereo not given)	26	i	61*	-1	1.3	2
CCOc1ccccc1CNc1ccc(O)cc1	-36	i	22	1	-1.1	5
c1ccc(-c2ncnc3nc4n(c23)CCC4)cc1	1	i	-7	3	0.079	3
CCCc1cc(C(=O)Nc2cccc(C(C)=O)c2)no1	21	x	-7	0	-0.4	2
CCC(C)NC(=O)CCSc1ccc(C)cc1 (stereo not given)	-15	i	-2	0	1.1	3
O=C(Cn1nc(-c2ccccc2)ccc1=O)Nc1ccc(NC(=O)c2ccccn2)cc1	94*	i	-2	5	0.14	5
CSc1ccc(C2c3[nH]c4ccccc4c3CCN2C(=O)c2cc(C)n(C)n2)cc1 (stereo not given)	19	i	43	2	-0.89	2
O=C(COc1ccccc1-c1ccccc1)N/N=C/c1ccncc1	35	i	10	1	-0.013	3
CN1C(CC(=O)c2ccccc2)CCCC1CC(O)c1ccccc1 (stereo not given)	28	i	90*	3	-0.14	1
COc1cc(C2Nc3ccc4ncccc4c3C3=C2C(=O)CCC3)cc(OC)c1O (stereo not given)	x	i	-3	0	-0.19	48*
